Holding throughout (type): functional, organism-based
For experiment [1], the system named is Mus musculus. The experiment is described as follows: Retention for passive avoidance learning in mice at dose 5.0 mg/kg. Further details: dose 5 mg/kg. In short, it runs like this: (§1)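 Naive male CF-1 mice (19–21 g at shipment), 20 per dose, each used once. Dosed i.p. as an aqueous solution or methocel suspension 1 h before footshock training, with a saline group run in parallel. At the test, mice were placed on an outside shelf; entering the box within 60 s counted as no retention. Values are percent retention. A day was discarded unless controls scored 65–75%.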

For experiment [2], the system named is Mus musculus. As to the kind of experiment: Retention for passive avoidance learning in mice at dose 80 mg/kg. Also on record: dose 80 mg/kg. In short, it runs like this:
as §1

For experiment [3], the system named is Mus musculus. As to the kind of experiment: Retention for passive avoidance learning in mice at dose 20 mg/kg. Further details: dose 20 mg/kg. In short, it runs like this: as §1
The test system of experiment [4] is Mus musculus. The experiment is described as follows: Retention for passive avoidance learning in mice at dose 2.5 mg/kg. Also on record: dose 2.5 mg/kg. In short, it runs like this: as §1
The subject of experiment [5] is Mus musculus. As to the kind of experiment: Retention for passive avoidance learning in mice at dose 1.25 mg/kg. Also on record: dose 1.25 mg/kg. In short, it runs like this: as §1
Experiment [6] has as its system Mus musculus. As to the kind of experiment: Compound was tested for cognitive activity by measuring retention for passive avoidance learning in mice at dose 0.63 mg/kg. Further details: dose 0.63 mg/kg. In short, it runs like this:
as §1

The subject of experiment [7] is Mus musculus. As to the kind of experiment: Retention for passive avoidance learning in mice at dose 5 mg/kg. Also on record: dose 5 mg/kg. In short, it runs like this: as §1

Turning to `Cc1ncccc1Oc1ccccc1N`, the Retention in experiment [1] turned out to be 65%; in experiment [2], 40%; in experiment [3] it was 45%.
As for `Cc1cncc(Oc2ccccc2)c1`, the Retention in experiment [1] came to 70%; in experiment [2], 45%; in experiment [3] it was 80%.
For the compound `[O-][n+]1cccc(Oc2ccc[n+]([O-])c2)c1`, the Retention in experiment [1] came out at 90%; in experiment [4] it was 60%; in experiment [2], 60%; in experiment [5], 75%; in experiment [6] it was 65%; in experiment [3], 90%.
Regarding `c1ccc(Oc2ccncc2)cc1`, the Retention in experiment [1] amounted to 70%; in experiment [2], 0%; in experiment [3], 65%.
The like results for `CCOc1ccccc1Oc1cccnc1` were, in that order, 70%, 65% and 70%.
Take `COc1cc2c(cc1OC)C1CC(=O)C(CC(C)C)CN1CC2` (stereo unspecified): the Retention in experiment [4] was determined as 63%; in experiment [7] it was 33%; in experiment [5] it was 59%.
In the case of `CN1C(=O)CN=C(c2ccccc2)c2cc(Cl)ccc21`, the values for the Retention in experiment [4], in experiment [7] and in experiment [5] were 40%, 41% and 53%, respectively.
In the case of `Cc1ncccc1Oc1ccccc1[N+](=O)[O-]`, the Retention came out at 85% in experiment [1]; 70% in experiment [4]; 35% in experiment [2]; 70% in experiment [5]; 70% in experiment [3].
Turning to `c1cncc(Oc2cccnc2)c1`, the figures for the Retention in experiment [1], in experiment [2] and in experiment [3] were 85%, 55% and 100%, respectively.
With `COc1ccc(Oc2cccnc2)cc1`, the Retention stood at 78% in experiment [1], 35% in experiment [2] and 75% in experiment [3].
Turning to `CC(N)Cc1ccccc1` (stereo unspecified), the Retention in experiment [4] turned out to be 75%; in experiment [5], 70%.
Take `c1ccc(Oc2ccccn2)cc1`: the Retention in experiment [1] came out at 65%; in experiment [2], 30%; in experiment [3], 50%.
For `Clc1ccc(Oc2cccnc2)cc1`, the Retention amounted to 80% in experiment [1]; 70% in experiment [4]; 65% in experiment [2]; 65% in experiment [5]; 55% in experiment [6]; 30% in experiment [3].
For `O=[N+]([O-])c1ccccc1Oc1cccnc1`, the results for the Retention in experiment [1], in experiment [2] and in experiment [3] were 60%, 50% and 90%, respectively.
As to `Nc1ccccc1Oc1cccnc1`, the Retention was found to be 80% in experiment [1], 70% in experiment [4], 55% in experiment [2] and 65% in experiment [3].
For `[O-][n+]1cccc(Oc2ccccc2)c1`, the Retention in experiment [1] stood at 40%; in experiment [2] it was 0%; in experiment [3], 20%.
Take `CN(C)CCCN1c2ccccc2Sc2ccc(Cl)cc21`: the Retention in experiment [4] stood at 70%; in experiment [7], 20%; in experiment [5], 70%.
Consider `COc1cccc(Oc2cccnc2)c1`, for which the Retention in experiment [1] stood at 55%; in experiment [2], 20%; in experiment [3], 55%.
On to `FC(F)(F)c1cccc(Oc2cccnc2)c1`, for which the Retention was found to be 30% in experiment [1] and 55% in experiment [3].
Take `Cc1ccncc1Oc1ccccc1`: the Retention in experiment [1] was found to be 75%; in experiment [2], 15%; in experiment [3], 85%.
`COC(=O)c1cccc(Oc2cccnc2)c1`: the Retention in experiment [1] turned out to be 70%; in experiment [2], 55%; in experiment [3] it was 60%.
`Clc1cccc(Oc2cccnc2)c1`: the Retention stood at 60% in experiment [1], 0% in experiment [2] and 60% in experiment [3].
Regarding `c1ccc(Sc2cccnc2)cc1`, the Retention in experiment [1] worked out at 80%; in experiment [2] it was 85%; in experiment [3], 85%.

(Values after ChEMBL document CHEMBL1121804, “Cognition-activating properties of 3-(Aryloxy)pyridines” (J Med Chem, 1981).)
